Bioassay records (PubChem)
GPR7 antagonist – human neuropeptides B/W receptor 1 antagonism | P48145 | GPR7-expressing cells, fluorescence antagonist assay | inhibition, % at 4.4 µM | actives 1.1% (n = 290,000) | AID 1861; in the data active = inhibition above about 16%, passing the limit was not always enough;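 note: cells stimulated with the agonist NPW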
CHO parental Ca – counter-screen for OX1R antagonists: effect in parental CHO cells | parental CHO-K1, ATP-induced calcium, Fluo-8 fluorescence | inhibition, % at 5.6 µM | actives 0.63% (n = 330,000);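 active = inhibition above that plate's mean sample inhibition plus 3 SD, cut at about 26% in these data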
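Assay system – parental CHO cells · Reagent – ATP stimulus · Detection – intracellular calcium via Fluo-8 no-wash fluorescent dye · Evaluation – percent inhibition of ATP-evoked calcium rise, normalized to controls · Controls – ATP wells versus no-ATP DMSO wells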
OX1R antag-1 – OX1R (human) antagonism. inhibition, % at 6.6 µM. actives 1.8% (n = 330,000). OX1R-expressing cells, FRET antagonist read-out. O43613. AID 485270; in the data active = inhibition mostly above about 38%, no sharp cut-off; inactive = mostly below about 40%
Target sequence (O43613 whole entry, looked up): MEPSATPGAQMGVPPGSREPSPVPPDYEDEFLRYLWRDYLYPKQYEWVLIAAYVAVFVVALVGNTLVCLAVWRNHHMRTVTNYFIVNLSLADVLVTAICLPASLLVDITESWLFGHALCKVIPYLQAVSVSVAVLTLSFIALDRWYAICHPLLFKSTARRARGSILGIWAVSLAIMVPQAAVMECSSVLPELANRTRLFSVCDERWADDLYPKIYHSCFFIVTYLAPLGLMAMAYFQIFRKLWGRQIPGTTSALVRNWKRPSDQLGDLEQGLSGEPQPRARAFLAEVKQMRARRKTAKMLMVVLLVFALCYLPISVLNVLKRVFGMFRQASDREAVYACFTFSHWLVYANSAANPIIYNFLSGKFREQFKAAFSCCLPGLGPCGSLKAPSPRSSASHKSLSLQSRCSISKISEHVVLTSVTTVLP
OX1R antag-2 – blocks the human orexin 1 receptor | O43613 | CHO/OX1R cells, Fluo-8 calcium fluorescence, orexin A | inhibition, % at 5 µM | actives 0.43% (n = 330,000) | AID 434989;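 active = inhibition above its plate's threshold, mean inhibition of all tested compounds on the plate plus 3 SD, cut at about 37% in these data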
GalR3 antagonist – human GalR3 antagonism | O60755 | HEK293 GalR3-CNG cAMP membrane potential fluorescence; galR3 body fused to GalR1 C-terminus | actives 0.44% (n = 360,000) | inhibition, % at 3 µM;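 active = inhibition above the screen-wide average plus 3 SD, cut at about 13% in these data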;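 note: forskolin and galanin both at EC90 stimulate the cells; cAMP rise reported by CNG channel membrane potential dye signal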
Hits are given with their value; . = inactive; / = no result given. Only some compounds are listed: those with a hit (about 3.1% of all), similar ones and a draw of the others.

SMILES | GPR7 antagonist | CHO parental Ca | OX1R antag-1 | OX1R antag-2 | GalR3 antagonist
CCCN(S(=O)(=O)c1ccccc1F)S(=O)(=O)c1ccccc1Br | . | . | 68 | . | .
O=c1c(O)c(-c2ccccc2)oc2ccccc12 | / | / | / | / | .
CN(CC(=O)Nc1cccc(S(=O)(=O)N2CCOCC2)c1)CC(=O)Nc1ccc(Cl)c(C(F)(F)F)c1 | / | 49.5 | . | . | .
COc1ccc(-c2cn3c(C)c(C(=O)Nc4ccncc4)sc3n2)cc1 | . | . | . | . | /
CC(C)N(Cc1ccccc1)C(=O)CN1c2cccc3cccc(c23)S1(=O)=O | / | . | 39 | . | .
Nc1nc(SCC(=O)c2ccc([N+](=O)[O-])cc2)n[nH]1 | . | . | 49 | . | .
Cc1ccc(S(=O)(=O)n2cc(CO)c3ccccc32)cc1 | / | / | / | / | .
O=C(O)c1cccc(NC(=O)c2cccc(S(=O)(=O)N3CCc4ccccc43)c2)c1 | . | . | . | . | .
O=C(O)c1ccccc1N1C(=O)c2cccc3cccc(c23)C1=O | . | . | 65.6 | . | .
O=C(NCCN1CCOCC1)c1cnn2c1NC(c1cccs1)CC2C(F)(F)F (stereo not given) | . | . | . | . | .
Cc1nn(CCC(=O)O)c2nc(-c3cccnc3)cc(C(F)(F)F)c12 | . | . | . | . | .
COC(C[C@H](O)[C@@H](C)[C@H](O)COCc1ccccc1)OC | / | / | / | / | .
O=C(OCC(=O)N1CCN(C(=O)c2ccco2)CC1)c1cc(-c2ccc(Cl)c(Cl)c2Cl)nc2ccccc12 | . | . | . | . | .
CCOC(=O)/C(=C/C=C1\Sc2ccccc2N1CC)C(C)=O | . | 28 | . | . | /
CC(C)n1[nH]c2ccccc2c1=O | / | / | / | / | .
COc1ccc(C(=O)NCC(=O)N2CCN(C(=O)c3ccco3)CC2)cc1 | . | . | . | . | .
COc1cccc(Cn2cnc3c(NS(=O)(=O)c4cc(Cl)ccc4Cl)c(C)c(C)cc32)c1 | . | . | . | . | .
Cn1ncc2c(=O)[nH]nnc21 | / | / | / | / | .
CC(=O)N1CCc2c(sc(NC(=O)C3CCCN3S(=O)(=O)c3cccs3)c2C(N)=O)C1 (stereo not given) | / | . | 38.8 | . | .
COc1ccc(NC(=O)c2cc(-c3ccc(C)c(C)c3O)n[nH]2)cc1Cl | . | . | 50 | . | .
O=S(=O)(Nc1cccc(-c2cn3c(n2)SCC3)c1)c1cccs1 | . | . | 55.9 | . | .
N/C(=N\OC(=O)c1cccc2ccccc12)c1cccnc1 | . | . | 53 | . | .
CCOc1cc2c(cc1C=O)OC(C)C2 (stereo not given) | . | . | . | . | .
CCN(CC)S(=O)(=O)c1ccc(O)c(NC(=O)c2cc(-c3cc(OC)c(OC)c(OC)c3)nc3ccccc23)c1 | . | . | 68 | . | /
COc1ccc(COCC(O)CN2CCC(CN3C(=O)c4cccc5cccc(c45)C3=O)CC2)cc1OC (stereo not given) | . | . | 49 | . | .
SMILES | GPR7 antagonist | CHO parental Ca | OX1R antag-1 | OX1R antag-2 | GalR3 antagonist
CCCOC(=O)c1ccc(NC(=O)c2ccccc2OC)cc1 | . | . | 76 | . | .
COc1cccc(C2CC(c3ccccc3OC)n3ncnc3N2)c1 (stereo not given) | . | . | . | . | .
CCOc1ncccc1C(=O)Nc1ccc2nc(C)sc2c1 | . | . | 76 | . | .
CCOc1cc(CNCCCN2CCOCC2)cc(Br)c1OCc1ccccc1Cl | 39 | . | . | . | .
C#CC1CCCCC1NC(=O)Nc1cnccc1C(F)(F)F (stereo not given) | . | . | . | . | .
O=C(COC(=O)COc1ccccc1)Nc1ncc([N+](=O)[O-])s1 | / | . | 43 | . | .
CCCCOC(=O)c1ccc(NC(=O)C(=O)NCc2ccco2)cc1 | . | . | . | . | .
O=C(NCc1ccccc1Cl)C(=O)NCC1OCCCN1S(=O)(=O)c1cccs1 (stereo not given) | . | . | . | . | .
O=C(NCc1ccco1)c1nc2nc(-c3cccs3)cc(C(F)(F)F)n2n1 | . | . | 70.5 | . | .
Cc1ccc(NC(=O)c2cc(-c3ccc(C)c(C)c3O)n[nH]2)cc1C | . | . | . | . | .
CCOc1ccccc1NC(=O)Nc1ccc(Br)cc1C | . | . | . | . | .
COc1ccc(CNc2ncnc3sccc23)cc1 | . | 45 | . | . | .
COc1ccc(CCNc2ccc([N+](=O)[O-])cn2)cc1 | . | / | / | / | .
CC1CCC(NC(=O)C2c3ccccc3C(=O)N2Cc2cccs2)CC1 (stereo not given) | . | . | . | . | .
O=C(NCCn1cc(SCc2ccc(F)cc2)c2ccccc21)c1ccccc1F | . | 71 | . | . | /
N#Cc1c(NC(=S)NC(=O)c2ccccc2)sc2c1CCN(CCc1ccccc1)C2 | . | 36 | . | . | /
CCOC(=O)c1cnc(-n2[nH]c(C)c(Cc3ccccc3)c2=O)[nH]c1=O | 17 | . | . | . | .
Cn1nnnc1SCCNCc1ccccc1OCc1ccc(F)cc1 | . | . | . | . | .
CCOC(=O)C1CCN(C(=O)COC(=O)c2ccc([N+](=O)[O-])o2)CC1 | / | . | 33 | . | .
CCCCOc1ccc(C(=O)NC)cc1 | . | . | . | . | .
Cc1ccc(S(=O)(=O)N2Cc3ccccc3CC2C(=O)NC(C)(C)C)cc1 (stereo not given) | . | . | 27 | . | .
O=C(O)C1C2OC(C(Br)C2Br)C1C(=O)O (stereo not given) | / | / | / | / | .
S=c1[nH]nc(-c2ccncc2)n1Cc1ccccc1 | . | . | . | . | .
Cc1ccc(CNC(=O)C2CCC(=O)N2C(C)C)cc1 (stereo not given) | . | . | . | . | .
COC(=O)c1cc(C(=O)Nc2ccc(C)cn2)cc([N+](=O)[O-])c1 | . | . | 50.5 | . | .
O=C(c1cc(F)ccc1F)C1CCCN(C(=O)CCN2CCCCO2)C1 (stereo not given) | . | . | . | . | .
CCN1Cc2c(/C=C/c3ccccc3)nc3ccc(OC)cc3c2N(c2cccc(Cl)c2)C1 | . | . | . | . | .
CN(CC(=O)Nc1ccccc1C(=O)Nc1ccccc1)C1CCCCC1 | / | . | . | . | .
CN(c1ccccc1)c1ccc(/C=C/[N+](=O)[O-])cc1 | . | 63 | . | 78 | .
COc1ccc2nc3ccccc3nc2c1N | . | . | 55 | . | .
